Values after ≈ are worked out from the molar mass of the structure shown.
Key:
HCT-116 [1] = assay: Induction of apoptosis in human HCT116 cells assessed as early apoptotic cells at 0.5 uM after 48 hrs by Annexin V-FITC/propidium iodide staining-based FACS analysis (reference value: 2.35%); format: functional
BT-474 = assay: Antiproliferative activity against human BT474 cells after 72 hrs by sulforhodamine B assay; format: functional, cell-based; conditions: BT-474, 72 h
Method in brief: (§1)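 Cells grown in ATCC-specified medium with 10% heat-inactivated FBS, penicillin/streptomycin and 10 mM Hepes, at 37 °C under 5% CO2. Seeded, cultured overnight, then exposed to gradient concentrations for 72 h. Growth read by SRB staining; inhibition % = [1−(A450 treated/A450 control)]×100. IC50 obtained by the Logit method from independent experiments.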

[2] = Aqueous solubility of the compound in pH 7.5 Tris buffer after 24 hrs by HPLC method; format: physicochemical
BEL-7404 tumor cell line = assay: Antiproliferative activity against human Bel7404 cells after 72 hrs by sulforhodamine B assay; format: functional, cell-based; conditions: BEL-7404, 72 h; method in brief: as §1
HCT-116 [3] = assay: Induction of apoptosis in human HCT116 cells assessed as early apoptotic cells at 1 uM after 48 hrs by Annexin V-FITC/propidium iodide staining-based FACS analysis (reference value: 2.35%); format: functional
[4] = Half life in Sprague-Dawley rat at 1.0 mg/kg, iv; format: ADME, organism-based; conditions: in vivo
Method in brief: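 Male SD rats dosed i.v. at 1.0 mg/kg or orally at 3.0 mg/kg. Vehicle is DMSO, Tween 80 and normal saline. Plasma concentration–time data give CL, Vss, T1/2, Cmax, Tmax, MRT, AUC and oral bioavailability F.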

HCT-116 [5] = assay: Induction of apoptosis in human HCT116 cells assessed as late apoptotic cells at 1 uM after 48 hrs by Annexin V-FITC/propidium iodide staining-based FACS analysis (reference value: 5.74%); format: functional
KB = assay: Antiproliferative activity against human KB cells after 72 hrs by sulforhodamine B assay; format: functional, cell-based; method in brief: as §1
HCT-116 [6] = assay: Induction of apoptosis in human HCT116 cells pretreated with Z-VAD-FMK pan-caspase inhibitor for 1 hr assessed as early apoptotic cells at 1 uM after 48 hrs by Annexin V-FITC/propidium iodide staining-based FACS analysis (reference value: 1.34%); format: functional; parameters: scale not given: the % may be the effect or the level left
HCT-116 [7] = assay: Antiproliferative activity against human HCT116 cells after 72 hrs by sulforhodamine B assay; format: functional, cell-based; conditions: HCT-116, 72 h; method in brief: as §1
[8] = Half life in mouse liver microsomes at 0.1 uM up to 60 mins by LC-MS/MS analysis; format: ADME, microsome; conditions: liver microsomes
Method in brief: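 Compound at 0.1 μM final (0.01% DMSO, 0.005% BSA) incubated at 37 °C with human, rat or mouse liver microsomes (0.33 mg/mL protein) in 0.1 M Tris/HCl pH 7.4, with 5 mM MgCl2 and 1 mM NADPH. Samples taken at 0, 7, 17, 30 and 60 min, quenched by methanol precipitation, centrifuged, and parent measured by LC-MS/MS. T1/2 and Clint derived.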

A549 = assay: Antiproliferative activity against human A549 cells after 72 hrs by sulforhodamine B assay; format: functional, cell-based; conditions: A549, 72 h; method in brief: as §1

IC50 (BT-474): 770 nM | solubility at 24 h [2]: 15.7 mg/mL (≈ 40.1 mM) | IC50 (BEL-7404 tumor cell line): 360 nM | half-life [4]: 1.51 h | IC50 (KB): 120 nM | IC50 (HCT-116 [7]): 140 nM | half-life at 0.1 µM [8]: 0.909 h | IC50 (A549): 190 nM
Compound: CCN(CC)CCCn1c2c(c3ccccc3c1=O)C(=O)C(=O)c1cc(C)oc1-2
Activity (HCT-116 [1]): 2.39% | Activity (HCT-116 [3]): 8.61% | Activity (HCT-116 [5]): 9.09% | Activity (HCT-116 [6]): 2.99%
